The source made the active and inactive calls. The rule behind the calls is not given here.
How the values were obtained:
Histoplasma capsulatum [1] = experiment: Antifungal activity against Histoplasma capsulatum Darling isolate 1106 at 1 ug/ml after 1 week (reference value: 14 mm); format: functional; details: Darling isolate 1106, 168 h, read-out: DIZ
Blastomyces dermatitidis [2] = experiment: Antifungal activity against Blastomyces dermatitidis Gilchrist & Stokes isolate 1099 at 1 ug/ml after 1 week (reference value: 14 mm); format: functional; details: Gilchrist & Stokes isolate 1099, 168 h, read-out: DIZ
Procedure, shortened: (§1)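 Mycelial phase grown on Sabouraud dextrose agar at 25°C. Agar pH was set to 6 before the test solution was added and was 5.0-5.5 after. Test solutions contained HOAc and Me2SO, and solvent and blank controls were included. Each quadrant was center-inoculated with a 2 × 2 mm piece of a 2-week-old mycelial culture. Colony diameter was measured weekly for 3 weeks and reported as total increments (mm). Duplicates were run.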

Blastomyces dermatitidis [3] = experiment: Antifungal activity against Blastomyces dermatitidis Gilchrist & Stokes isolate 1107 at 1 ug/ml after 3 weeks (reference value: 40 mm); format: functional; details: Gilchrist & Stokes isolate 1107, 504 h, read-out: DIZ; procedure, shortened: as §1
Histoplasma capsulatum [4] = experiment: Antifungal activity against Histoplasma capsulatum Darling isolate 1098 at 1 ug/ml after 1 week (reference value: 12 mm); format: functional; details: Darling isolate 1098, 168 h, read-out: DIZ
Blastomyces dermatitidis [5] = experiment: Antifungal activity against Blastomyces dermatitidis Gilchrist & Stokes isolate 1107 at 1 ug/ml after 1 week (reference value: 20 mm); format: functional, organism-based; procedure, shortened: as §1
Blastomyces dermatitidis [6] = experiment: Antifungal activity against Blastomyces dermatitidis Gilchrist & Stokes isolate 1099 at 1 ug/ml after 2 weeks (reference value: 27 mm); format: functional; details: Gilchrist & Stokes isolate 1099, 336 h, read-out: DIZ; procedure, shortened: as §1
Histoplasma capsulatum [7] = experiment: Antifungal activity against Histoplasma capsulatum Darling isolate 1106 at 1 ug/ml after 2 weeks (reference value: 25 mm); format: functional; details: Darling isolate 1106, 336 h, read-out: DIZ
Blastomyces dermatitidis [8] = experiment: Antifungal activity against Blastomyces dermatitidis Gilchrist & Stokes isolate 1107 at 1 ug/ml after 2 weeks (reference value: 35 mm); format: functional; details: Gilchrist & Stokes isolate 1107, 336 h, read-out: DIZ; procedure, shortened: as §1
Sporotrichum = experiment: Antifungal activity against Sporotrichum schenckii Hektoen & Perkins (1109) at 40 to 80 ug/ml after 2 weeks; format: functional, organism-based
Procedure, shortened: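 Compound in aqueous HOAc/Me2SO was filter-sterilized and mixed into melted (50°) Sabouraud dextrose agar. Agar pH was 7.0-7.5 before addition and 6.0-6.5 after, giving final levels of 10-100 μg/ml. Quadrant plates were center-inoculated with a 2 × 2 mm piece of a 2-week-old mycelial culture, sealed and kept at 25°C. Colony expansion was measured weekly, with solvent and blank controls, in duplicate.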

SMILES	zone of inhibition at 1 µg/mL (Histoplasma capsulatum [1])	zone of inhibition at 1 µg/mL (Blastomyces dermatitidis [2])	zone of inhibition at 1 µg/mL (Blastomyces dermatitidis [3])	zone of inhibition at 1 µg/mL (Histoplasma capsulatum [4])	Activity (Blastomyces dermatitidis [5])	zone of inhibition at 1 µg/mL (Blastomyces dermatitidis [6])	zone of inhibition at 1 µg/mL (Histoplasma capsulatum [7])	zone of inhibition at 1 µg/mL (Blastomyces dermatitidis [8])	diameter of the inhibition zone (DIZ) (Sporotrichum)
C[C@@H]1[C@H](O)[C@@H](C)/C=C/C=C/C=C/C=C/C=C/C=C/C=C/[C@H](O[C@@H]2O[C@H](C)[C@@H](O)[C@H](N)[C@@H]2O)C[C@@H]2O[C@](O)(C[C@@H](O)C[C@@H](O)[C@H](O)CC[C@@H](O)C[C@@H](O)CC(=O)O[C@H]1C)C[C@H](O)[C@H]2C(=O)O [AMPHOTERICIN B]	9 mm	7 mm	32 mm	9 mm	inactive	10 mm	18 mm	19 mm	
C[C@@H]1CC[C@@H](c2ccoc2)N2C(O)[C@@](C)(Sc3ccccc3)CC[C@@H]12 (some centres undefined)									Active

Reference: ChEMBL document CHEMBL3272198, “Preparation and in vitro antifungal activities of some quinolizidine derived hemiaminals and beta-tert-amino sulfides” (1976)
